Converted amounts (≈) assume the structure as drawn.
Legend:
[1] = system: S. hemolyticus ATCC 29970; test: MIC by microdilution; assay type: cell-based; details: Streptococcus pyogenes, ATCC29970
S. aureus NRS100 (COL) = test: MIC by microdilution; assay type: cell-based; details: Staphylococcus aureus
Summary of the method: (§1)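 S. aureus was tested by CLSI broth microdilution in cation-adjusted Mueller Hinton II broth, final inoculum 5 × 10⁵ CFU/mL, 35 °C, read after 16–20 or 20–24 h; oxacillin was tested with 2% NaCl. MIC was the lowest concentration without visible growth, in triplicate. For ATCC 29213, inocula of 5 × 10⁶ and 5 × 10⁷ CFU/mL were also tested.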

S. aureus VRS1 = test: MIC by microdilution; assay type: cell-based; details: Staphylococcus aureus, MRSA
Summary of the method: as §1

E. faecalis 201 (Van S) = test: MIC by microdilution; assay type: cell-based; details: Enterococcus faecalis
Summary of the method: (§2)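 CLSI broth microdilution in cation-adjusted Mueller Hinton II broth, final inoculum 5 × 10⁵ CFU/mL. Plates incubated at 35 °C and read after 16–20 or 20–24 h depending on species. MIC taken as the lowest concentration with no visible growth. All determinations in triplicate.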

S. epidermis ATCC 35547 = test: MIC by microdilution; assay type: cell-based
Summary of the method: as §2

S. aureus VRS2 = test: MIC by microdilution; assay type: cell-based; details: Staphylococcus aureus, MRSA
Summary of the method: as §1

S. oralis ATCC 9811 = test: MIC by microdilution; assay type: cell-based; details: Streptococcus oralis, ATCC9811
Summary of the method: (§3)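 Streptococcal MICs came from CLSI broth microdilution in cation-adjusted Mueller Hinton II broth with 5% lysed horse blood. Final inoculum 5 × 10⁵ CFU/mL, incubation at 35 °C, read after 16–20 or 20–24 h depending on species. MIC was the lowest concentration without visible growth, determined in triplicate.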

S. aureus NRS120 = test: MIC by microdilution; assay type: cell-based; details: Staphylococcus aureus
Summary of the method: as §1

E. faecium 106 (Van R) = test: MIC by microdilution; assay type: cell-based; details: Enterococcus faecium
Summary of the method: as §2

E. faecalis 99 (Van R) = test: MIC by microdilution; assay type: cell-based; details: Enterococcus faecalis
Summary of the method: as §2

E. faecium NCTC 7171 = test: MIC by microdilution; assay type: cell-based; details: Enterococcus faecium, NCTC7171
Summary of the method: as §2

S. aureus ATCC 29213 = test: MIC by microdilution; assay type: cell-based; details: Staphylococcus aureus, ATCC29213
Summary of the method: as §1

S. aureus NRS119 = test: MIC by microdilution; assay type: cell-based; details: Staphylococcus aureus
Summary of the method: as §1

E. faecalis ATCC 29212 = test: MIC by microdilution; assay type: cell-based; details: Enterococcus faecalis, ATCC29212
Summary of the method: as §2

[2] = system: E. faecium 119–39A (Van S); test: MIC by microdilution; assay type: cell-based; details: Enterococcus faecium
Summary of the method: as §2

S. aureus ATCC 27660 = test: MIC by microdilution; assay type: cell-based; details: Staphylococcus aureus, ATCC27660
Summary of the method: as §1

S. pyogenes ATCC 49399 = test: MIC by microdilution; assay type: cell-based; details: Streptococcus pyogenes, ATCC49399
Summary of the method: as §3

[3] = system: peptidoglycan synthesis of S. aureus; test: Macromolecular synthesis assay, D-[2,3-3H]-alanine incorporation; assay type: cell-based, Staphylococcus aureus; details: S. aureus ATCC 29213, logarithmic phase; 0.25 and 0.5 μg/mL
Summary of the method: (§4)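 Mid-exponential S. aureus ATCC 29213 in brain heart infusion was labelled with 1 μCi/mL ³H-precursor for 10 min at 37 °C before test compound addition (0.25, 0.5 μg/mL). Controls: ciprofloxacin (thymidine), rifampicin (uridine), tetracycline (leucine), fosfomycin (alanine). Samples every 20 min up to 2 h, precipitated in 20% cold TCA, filtered, scintillation-counted. Triplicates, repeated at least twice; % inhibition versus control.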

[4] = system: E. coli S30 extract coupled transcription and translation system; test: In vitro transcription/translation assay; assay type: biochemical; details: concentrations of up to 160 μg/mL (80-fold above the MIC)
Summary of the method: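 The coupled system used the E. coli S30 extract (circular DNA) with a pUC19 lacZ template. Test compound was added at 0.5, 5, 50 and 160 μg/mL alongside a negative control. Reactions ran 2 h at 37 °C and were stopped on ice for 5 min. β-Galactosidase was quantified by o-nitrophenyl-β-D-galactoside hydrolysis, read at 420 nm against a standard curve.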

Pharmacokinetics in mice = assay type: in vivo; details: for AUC(0-inf) / Vd / Cmax / Tmax / clearance: ICR, mouse, plasma, 50 mg/kg; for higher systemic exposure relative to comparator compound / volume of distribution (in words): mice; for higher systemic exposure relative to comparator compound: 50 mg/kg iv, compound 3 vs compound 2, compound 4 vs compound 3; for volume of distribution (in words): single 50 mg/kg iv
Summary of the method: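 Female ICR mice received a single 50 mg/kg dose, either iv in 10% DMSO/25% Tween-80/65% water or po by gavage (n = 3 per time point). Terminal blood was taken at 2 min–24 h after iv and 0.5–48 h after po, then centrifuged for plasma. Plasma was precipitated with acetonitrile containing internal standard and analysed by C18 UPLC-ESI(+)-MRM against calibration curves in blank mouse plasma.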

[5] = system: S. aureus ATCC 27660 (MRSA); test: Mouse peritonitis infection model; assay type: in vivo, Staphylococcus aureus; details: mice, antibiotic 3 vs 4
Summary of the method: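 Female ICR mice (6–8 weeks, 17–20 g) were infected intraperitoneally with 0.5 mL MRSA ATCC 27660 at 5 × 10⁷ CFU/mL in 5% mucin. The inoculum was grown in brain heart infusion and adjusted to OD540 0.5. A single oral gavage dose was given 1 h post-infection (n = 6/group), with linezolid 10 mg/kg as positive control. Survival was monitored over 2 days.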

[6] = system: T7 polymerase transcription of the dacB gene encoding E. coli PBP4; test: In vitro transcription assay; assay type: biochemical; details: 0.5, 5, 50 and 160 μg/mL, 2 h at 37 °C
Summary of the method: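 Template was pET24a carrying E. coli K12 dacB without the 90-bp signal-peptide region, linearized with XhoI, 2 μL at 0.5 μg/μL per reaction. Run with a T7 transcription kit, test compound or negative control, then iced. DNaseI (37 °C, 15 min) and EDTA with 65 °C for 10 min followed. Transcripts diluted 30-fold and run on a 1% denaturing formaldehyde gel in MOPS pH 7.0.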

Hemolysis assay = assay type: cell-based, horse; details: horse, washed red blood cells from horse whole blood
[7] = target: purified recombinant PBP2a (Staphylococcus aureus, UniProt P07944); test: Continuous spectrophotometric PBP2a inhibition assay with nitrocefin; assay type: biochemical, MRSA
purified recombinant PBP2a, sequence (P07944 whole entry): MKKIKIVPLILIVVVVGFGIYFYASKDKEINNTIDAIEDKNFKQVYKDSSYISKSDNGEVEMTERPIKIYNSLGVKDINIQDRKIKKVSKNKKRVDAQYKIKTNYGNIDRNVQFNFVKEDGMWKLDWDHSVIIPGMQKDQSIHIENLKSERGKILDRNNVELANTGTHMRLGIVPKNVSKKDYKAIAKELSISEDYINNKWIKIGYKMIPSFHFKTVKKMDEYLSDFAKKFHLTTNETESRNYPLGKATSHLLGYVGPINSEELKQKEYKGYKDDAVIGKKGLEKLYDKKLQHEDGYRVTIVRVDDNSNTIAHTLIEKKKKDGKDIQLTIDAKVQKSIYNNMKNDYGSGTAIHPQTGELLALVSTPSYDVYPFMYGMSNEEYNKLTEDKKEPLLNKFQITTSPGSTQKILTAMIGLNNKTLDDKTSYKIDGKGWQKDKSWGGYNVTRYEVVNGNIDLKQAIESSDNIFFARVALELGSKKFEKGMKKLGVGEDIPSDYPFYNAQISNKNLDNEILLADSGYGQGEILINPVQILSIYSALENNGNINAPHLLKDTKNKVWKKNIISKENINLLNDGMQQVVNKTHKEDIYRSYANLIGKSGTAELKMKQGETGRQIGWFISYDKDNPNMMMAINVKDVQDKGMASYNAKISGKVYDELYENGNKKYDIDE

[8] = system: RNA synthesis (transcription) of S. aureus; test: Macromolecular synthesis assay, [5-3H]-uridine incorporation; assay type: cell-based, Staphylococcus aureus; details: S. aureus ATCC 29213, logarithmic phase; 0.25 and 0.5 μg/mL
Summary of the method: as §4

[9] = system: protein synthesis (translation) of S. aureus; test: Macromolecular synthesis assay, L-[4,5-3H]-leucine incorporation; assay type: cell-based, Staphylococcus aureus; details: S. aureus ATCC 29213, logarithmic phase; 0.25 and 0.5 μg/mL
Summary of the method: as §4

[10] = system: DNA synthesis (replication) of S. aureus; test: Macromolecular synthesis assay, [methyl-3H]-thymidine incorporation; assay type: cell-based, Staphylococcus aureus; details: S. aureus ATCC 29213, logarithmic phase; 0.25 and 0.5 μg/mL
Summary of the method: as §4

E. faecium = test: Initial antibacterial screen of in silico hits; assay type: cell-based, Enterococcus faecium; details: initial screening of in silico hits
S. aureus = test: Initial antibacterial screen of in silico hits; assay type: cell-based, Staphylococcus aureus; details: initial screening of in silico hits
red blood cells = test: Hemolysis assay; assay type: cell-based, horse; details: horse RBCs, 37 °C, 1 h; 3% values at 64 μg/mL (32-fold above the MIC)

Structure (SMILES)	MIC [1] [µg/mL]	MIC (S. aureus NRS100 (COL)) [µg/mL]	MIC (S. aureus VRS1) [µg/mL]	MIC (E. faecalis 201 (Van S)) [µg/mL]	MIC (S. epidermis ATCC 35547) [µg/mL]	MIC (S. aureus VRS2) [µg/mL]	MIC (S. oralis ATCC 9811) [µg/mL]	MIC (S. aureus NRS120) [µg/mL]	MIC (E. faecium 106 (Van R)) [µg/mL]	MIC (E. faecalis 99 (Van R)) [µg/mL]	MIC (E. faecium NCTC 7171) [µg/mL]	MIC (S. aureus ATCC 29213) [µg/mL]	MIC (S. aureus NRS119) [µg/mL]	MIC (E. faecalis ATCC 29212) [µg/mL]	MIC [2] [µg/mL]	MIC (S. aureus ATCC 27660) [µg/mL]	MIC (S. pyogenes ATCC 49399) [µg/mL]	AUC(0-inf) (Pharmacokinetics in mice; iv) [ng·h/mL]	Vd (Pharmacokinetics in mice; iv) [L/kg]	volume of distribution (in words) (Pharmacokinetics in mice)	further results
CC(=O)NC[C@H]1CN(c2ccc(N3CCOCC3)c(F)c2)C(=O)O1 [linezolid, reference compound]	2 (≈ 5.93 µM)	2 (≈ 5.93 µM)	2 (≈ 5.93 µM)	2 (≈ 5.93 µM)	1 (≈ 2.96 µM)	2 (≈ 5.93 µM)	1 (≈ 2.96 µM)	32 (≈ 94.9 µM)	1 (≈ 2.96 µM)	1 (≈ 2.96 µM)	2 (≈ 5.93 µM)	4 (≈ 11.9 µM)	32 (≈ 94.9 µM)	2 (≈ 5.93 µM)	2 (≈ 5.93 µM)	2 (≈ 5.93 µM)	1 (≈ 2.96 µM)				
Oc1ccc(-c2nc(-c3ccc(Oc4ccc(C(F)(F)F)cc4)cc3)no2)cc1 [Compound 3, 4-(3-(4-(4-(Trifluoromethyl)phenoxy)phenyl)-1,2,4-oxadiazol-5-yl)phenol]	2 (≈ 5.02 µM)	2 (≈ 5.02 µM)	2 (≈ 5.02 µM)	2 (≈ 5.02 µM)	2 (≈ 5.02 µM)	2 (≈ 5.02 µM)	32 (≈ 80.3 µM)	2 (≈ 5.02 µM)	2 (≈ 5.02 µM)		2 (≈ 5.02 µM)	2 (≈ 5.02 µM)	2 (≈ 5.02 µM)	2 (≈ 5.02 µM)	1 (≈ 2.51 µM)	2 (≈ 5.02 µM)	> 32	44200	0.37	moderate volume of distribution	inhibition of peptidoglycan synthesis [3]: inhibited peptidoglycan synthesis; effect on β-galactosidase formation [4]: no effect; AUC(0-inf) (Pharmacokinetics in mice; female, po): 43700 ng·h/mL; Cmax (Pharmacokinetics in mice; female, po): 2500 ng/mL; Tmax (Pharmacokinetics in mice; female, po): 2 h; higher systemic exposure relative to comparator compound (Pharmacokinetics in mice): 2 fold; efficacy following po dosing (comparison) [5]: superior efficacy; effect on dacB mRNA band intensities [6]: no effect; hemolysis at 1 h, 64 μg/mL (Hemolysis assay): 3%; IC50 [7]: 20.1 µM; inhibition of transcription [8]: did not inhibit; inhibition of translation [9]: did not inhibit; inhibition of replication (DNA synthesis) [10]: did not inhibit
Fc1ccc(-c2nc(-c3ccc(Oc4ccc(C(F)(F)F)cc4)cc3)no2)cc1 [Compound 1, 5-(4-Fluorophenyl)-3-(4-(4-(trifluoromethyl)phenoxy)phenyl)-1,2,4-oxadiazole]																					MIC (in words) (E. faecium): poor but reproducible MIC; MIC (in words) (S. aureus): poor but reproducible MIC
Oc1ccc(-c2nc(-c3ccc(Oc4ccccc4)cc3)no2)cc1 [Compound 2, 4-(3-(4-Phenoxyphenyl)-1,2,4-oxadiazol-5-yl)phenol]	2 (≈ 6.05 µM)	2 (≈ 6.05 µM)	2 (≈ 6.05 µM)	2 (≈ 6.05 µM)	2 (≈ 6.05 µM)	2 (≈ 6.05 µM)	32 (≈ 96.9 µM)	2 (≈ 6.05 µM)	2 (≈ 6.05 µM)		1 (≈ 3.03 µM)	2 (≈ 6.05 µM)	2 (≈ 6.05 µM)	2 (≈ 6.05 µM)	1 (≈ 3.03 µM)	2 (≈ 6.05 µM)	32 (≈ 96.9 µM)	23000	0.86	large volume of distribution	clearance (Pharmacokinetics in mice; iv): 36.2 mL/min/kg; hemolysis at 1 h, 64 μg/mL (Hemolysis assay): 3%; IC50 [7]: 12.1 µM
CN[C@H](CC(C)C)C(=O)N[C@H]1C(=O)N[C@@H](CC(N)=O)C(=O)N[C@H]2C(=O)N[C@H]3C(=O)N[C@H](C(=O)N[C@H](C(=O)O)c4cc(O)cc(O)c4-c4cc3ccc4O)[C@H](O)c3ccc(c(Cl)c3)Oc3cc2cc(c3O[C@@H]2O[C@H](CO)[C@@H](O)[C@H](O)[C@H]2O[C@H]2C[C@](C)(N)[C@H](O)[C@H](C)O2)Oc2ccc(cc2Cl)[C@H]1O [vancomycin, reference compound]	2 (≈ 1.38 µM)	2 (≈ 1.38 µM)	512 (≈ 353 µM)	1 (≈ 0.69 µM)	16 (≈ 11 µM)	64 (≈ 44.2 µM)	0.5 (≈ 0.345 µM)	2 (≈ 1.38 µM)	256 (≈ 177 µM)	128 (≈ 88.3 µM)	0.5 (≈ 0.345 µM)		2 (≈ 1.38 µM)	2 (≈ 1.38 µM)	0.5 (≈ 0.345 µM)	1 (≈ 0.69 µM)	0.6 (≈ 0.414 µM)				
Nc1ccc(-c2nc(-c3ccc(Oc4ccc(C(F)(F)F)cc4)cc3)no2)cc1 [Compound 4, 4-(3-(4-(4-(Trifluoromethyl)phenoxy)phenyl)-1,2,4-oxadiazol-5-yl)aniline]	4 (≈ 10.1 µM)	2 (≈ 5.03 µM)	2 (≈ 5.03 µM)	> 32	2 (≈ 5.03 µM)	2 (≈ 5.03 µM)	32 (≈ 80.5 µM)	2 (≈ 5.03 µM)	2 (≈ 5.03 µM)	2 (≈ 5.03 µM)	2 (≈ 5.03 µM)	2 (≈ 5.03 µM)	2 (≈ 5.03 µM)	2 (≈ 5.03 µM)	1 (≈ 2.52 µM)	2 (≈ 5.03 µM)	32 (≈ 80.5 µM)	153000	0.72	large volume of distribution	clearance (Pharmacokinetics in mice; iv): 5.4 mL/min/kg; AUC(0-inf) (Pharmacokinetics in mice; female, po): 154000 ng·h/mL; Cmax (Pharmacokinetics in mice; female, po): 10000 ng/mL; Tmax (Pharmacokinetics in mice; female, po): 2 h; higher systemic exposure relative to comparator compound (Pharmacokinetics in mice): 3.5 fold; hemolysis of red blood cells (red blood cells): not hemolytic at all
